Bioassay records as filed in PubChem.
CHRM5 antagonist: CHRM5 antagonism in calcium assay | CHO-hM5 cells, Fluo-8 calcium fluorescence, ACh EC80 | inhibition, % at 3 µM | 360,000 tested, 0.59% active | AID 624040;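 active = inhibition above a per-plate cutoff, the mean of that plate's test compounds plus 3 SD, cut at about 27% in these data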;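 note: 0% = acetylcholine EC80 with DMSO and 100% = DMSO without agonist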
Target sequence (P08912 whole entry, looked up): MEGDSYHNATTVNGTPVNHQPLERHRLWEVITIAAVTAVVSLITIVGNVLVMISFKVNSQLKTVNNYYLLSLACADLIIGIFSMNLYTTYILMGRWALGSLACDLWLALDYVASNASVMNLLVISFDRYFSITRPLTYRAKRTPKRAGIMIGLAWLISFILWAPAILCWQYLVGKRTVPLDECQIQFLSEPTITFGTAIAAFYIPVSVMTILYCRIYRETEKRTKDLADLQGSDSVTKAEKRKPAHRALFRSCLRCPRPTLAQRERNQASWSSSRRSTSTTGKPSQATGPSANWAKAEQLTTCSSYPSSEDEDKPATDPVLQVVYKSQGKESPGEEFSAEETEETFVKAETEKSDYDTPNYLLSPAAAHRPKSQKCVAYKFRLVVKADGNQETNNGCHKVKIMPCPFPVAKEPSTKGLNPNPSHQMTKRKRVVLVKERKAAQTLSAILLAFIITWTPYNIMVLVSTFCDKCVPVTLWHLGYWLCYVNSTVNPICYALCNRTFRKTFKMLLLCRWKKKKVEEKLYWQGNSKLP
CHRM5 agonist: CHRM5 agonism in calcium assay; P08912; CHO-K1 hM5 cells, Fluo-8 calcium fluorescence; 0% DMSO wells, 100% maximal acetylcholine response; activation, % at 3 µM; 360,000 tested, 0.19% active;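 active = activation above the run's mean over test compounds plus 3 SD, cut at about 23% in these data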;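 note: signal is peak over basal fluorescence ratio across the kinetic read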
CHO-K1 Ca antag: M1 antagonist counterscreen hit in parental CHO-K1 cells. ATP-induced calcium, Fluo-8 fluorescence. inhibition, % at 3 µM. 360,000 tested, 0.6% active. AID 602250;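 active = inhibition above a per-plate cutoff, the plate's mean sample inhibition plus 3 SD, cut at about 24% in these data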;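 note: 0% = DMSO plus EC80 ATP and 100% = DMSO alone without ATP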
CHO-K1 Ca ag: M1 agonist counterscreen hit in parental CHO-K1 cells; Fluo-8 calcium fluorescence; scaled to maximal ATP response, vehicle zero; activation, % at 3 µM; 360,000 tested, 0.48% active; in the data active = activation above about 15%;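 note: untransfected CHO-K1 host cells lacking M1 receptor as counterscreen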
CHO-K1 Ca PAM: nonselective activator or artifact in parental CHO-K1 calcium assay; activation, % at 3 µM; ATP EC20, Fluo-8 calcium fluorescence; 0% at ATP EC20, 100% at ATP max; 360,000 tested, 0.02% active;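 active = activation above the run cutoff, the mean activation of all test compounds plus 3 SD, cut at about 40% in these data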;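 note: peak over basal fluorescence ratio in a 140 s read after ATP addition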
CHRM5 PAM: potentiates acetylcholine response at human M5 receptor; P08912; CHO-K1 hM5, Fluo-8 calcium, ACh EC20 PAM; 0% = ACh EC20, 100% = ACh EC100; activation, % at 3 µM; 360,000 tested, 0.3% active;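 active = activation above the run cutoff, the mean activation of all test compounds plus 3 SD, cut at about 18% in these data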
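system = human M5 receptor in CHO-K1 cells | compound = one concentration, 3 µM final (nominal) | schedule = Post-acetylcholine fluorescence recording 140 s | signal = Fluo-8 calcium dye fluorescence, kinetic read | benchmarks = low control EC20 acetylcholine (0%), high control EC100 acetylcholine (100%) | repeats = singlicate, one well per test compound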
* marks the source's active call; other numbers are inactive results; ! = not confirmed by another sample. Sampled rows, rich in hits. Any-hit rate of the full collection: about 1.7%.

SMILES	CHRM5 antagonist	CHRM5 agonist	CHO-K1 Ca antag	CHO-K1 Ca ag	CHO-K1 Ca PAM	CHRM5 PAM
CCOC(=O)C1=NOC2(C1)C(=O)Nc1c(Cl)cccc12 (stereo unspecified)	-5	0	-10	0	3	0
COc1ccc(C(=O)CSc2nc3cccnc3n2C)cc1	0	9	28*	1	-7	-5
COc1cccc(Nc2ncccc2C(=O)Nc2ccccc2)c1	5	-8	9	1	10	19*
COc1ccc(C2NN=C(c3ccc(C)cc3)S2)cc1 (stereo unspecified)	7	-5	-7	0	-5	-5
CCc1noc(C)c1C(=O)N(C)CC(=O)Nc1ccccc1C(F)(F)F	-6	-1	-5	1	-4	3
CCCCNC(=S)Nc1ccccc1Cc1ccccc1	-6	-5	3	1	-18	23*
Cc1ccc(OCCC(=O)NCCc2ccc(S(N)(=O)=O)cc2)cc1	9	2	-4	1	21	-8
COc1ccc(OC)c(/C=N\NC(=O)c2c(C)nc3cc(C)ccn23)c1	-3	5	6	0	-7	1
COc1cccc(Nc2ccc(-n3ccnc3)nn2)c1	1	-1	-3	15*	14	4
COc1ccc(CNC(=O)CCS(=O)(=O)Cc2ccc(C)cc2)c(OC)c1	-5	-2	-9	-1	-7	1
COC(=O)c1cc2c(ccn2-c2ccc(F)cc2)n1C(C)C	-1	-2	-19	1	8	34*
COc1ccc(N(C)C(=O)c2cc3c(s2)-c2c(C)cccc2OC3)c(OC)c1	-1	-1	-9	1	8	3
COc1ccccc1NS(=O)(=O)c1cc(C(=O)NCC(c2ccc(F)cc2)N2CCOCC2)ccc1C (stereo unspecified)	-6	0	6	1	-8	7
CCOc1ccc(NC(=O)Nc2ccc3nccnc3c2)cc1	11	3	-8	6	13	-8
COC(=O)c1cccc(NC(=O)Nc2ccc(Cl)cc2Cl)c1	11	-2	28*	0	-26	-2
CCCOc1ccc(-c2c(C(=O)N/N=C/c3ccc(OCC)cc3)nnn2-c2nonc2N)cc1	11	-2	26*	-1	-12	-6
COc1ccc(N2CCN(C(=O)c3ccc(Cl)c(S(=O)(=O)N4CCCC4)c3)CC2)cc1	-14	-2	-18	5	17	0
CCN(CC)CC(=O)N1c2ccccc2Sc2ccccc21	92*	-5	-12	1	3	-18
CCc1ccc(NC(=O)CSc2nc(=O)n(CCCN(C)C)c3c2CCC3)cc1	31*	-6	1	4	3	-19
Cc1ccccc1C(=O)NNc1ncnc2c1cnn2C	17	2	-5	0	-7	-8
Cc1ccc(SCC(=O)c2ccc[nH]2)cc1	3	-4	-7	1	3	7
O=C(NNC(=O)C1CC1)c1cc(=O)[nH]c2ccccc12	13	3	4	0	25	-5
CCc1ccc(-c2cc(C)no2)cc1S(=O)(=O)NCCCN1CCN(c2ccccc2)CC1	29*	1	10	13	-6	-15
Cc1ccc(OCC(=O)NC(=S)Nc2cccc(C)n2)cc1	-4	-2	-10	1	23	6
S=C(Nc1ccccc1)N1CCN(c2ccccc2)CC1	6	4	0	2	-12	5
SMILES	CHRM5 antagonist	CHRM5 agonist	CHO-K1 Ca antag	CHO-K1 Ca ag	CHO-K1 Ca PAM	CHRM5 PAM
CC1(c2ccc(OC(F)F)cc2)NC(=O)N(CC(=O)Nc2ccccc2)C1=O (stereo unspecified)	16	44*	17	46*	12	-4
O=C1CC(c2ccco2)CC2=C1C1c3ccccc3C(=O)N1c1ccccc1N2 (stereo unspecified)	2	-8	-7	1	4	-17
COc1cccc(C2=Cc3ccc(F)cc3C(CC(C)=O)N2c2ccc(C#CC3(O)CCCCC3)cc2)c1 (stereo unspecified)	4	-1	-28	2	46*	-5
c1ccc(NCCC2OCC3(CO2)COC(CCNc2ccccc2)OC3)cc1 (stereo unspecified)	29*	-1	-2	0	-5	-8
CCN(CC)CCNC(=O)c1cc(S(=O)(=O)N2CCc3ccccc32)cn1C	19	2	15	6	13	-15
CCOc1ccc(NC(=O)CC(NC(C)=O)c2ccccc2)cc1S(=O)(=O)N1CCCC1 (stereo unspecified)	1	0	-11	0	-15	0
Cc1ccccc1N1C(=O)c2cccc3c(N(C)CCO)ccc(c23)C1=O	15	18	7	17*	3	-7
COc1ccc(NC(=O)CN(Cc2ccccc2)Cc2ccccc2)cc1S(N)(=O)=O	0	4	-7	2	14	-5
O=c1oc(-c2ccccc2NS(=O)(=O)c2ccccc2)nc2ccccc12	8	-1	29*	1	-6	-3
Cc1c(C(=O)N/N=C/c2ccc(N3CCOCC3)cc2)nc2ccccn12	6	1	12	1	-15	-3
Cn1c(C(=O)NCCN2CCOCC2)cc2c(=O)n3ccccc3nc21	-2	-1	-12	1	12	11
CCN1CCN(C(=O)c2cc(-c3ccc(Cl)s3)nc3ccccc23)CC1	7	3	12	19*	-8	-3
Cc1cc(/C=N/n2cnnc2)c(C)n1-c1ccc(OCc2ccc(Cl)cc2)cc1	25	-5	24*	9	4	-15
CCOC(=O)C1(C)CCCCCN1C(=O)c1ccc(OC)cc1 (stereo unspecified)	-11	1	25*	0	-14	-6
CN1C(=O)/C(=C\c2ccc(N(C)C)cc2)OC1=S	24	96*	27*	30*	-18	-15
Cc1oc2c(CN3CCCCC3)c(O)ccc2c(=O)c1-c1ccc(Br)cc1	2	-6	-7	0	-2	-4
Cc1cccc(S(=O)Cc2ccc(C(=O)N3CCN(C(=O)c4ccco4)CC3)o2)c1 (stereo unspecified)	-8	3	-1	2	7	22*
NC(=O)c1ccsc1NC(=O)COC(=O)/C=C/c1ccccc1[N+](=O)[O-]	20	5	-1	18*	1	-40
O=C(Nc1ccccc1)Nc1ccc(Cl)c(S(=O)(=O)N2CCOCC2)c1	22	11	10	18*	-7	-28
COc1ccc(CCNc2nc(-c3cccnc3)nc3ccccc23)cc1OC	39*	0	23	7	-6	-15
Cc1ccc(CNC(=O)c2ccc(N3CCC4(CC3)CC(c3ccccc3)=NO4)c(NC(=O)c3c(Cl)cccc3Cl)c2)cc1	12	3	-7	0	-1	1
